Data set [1] can be described thus: Thermodynamic solubility in pH 7.4 PBS buffer incubated for 24 hrs at 22 degC by HPLC method. The data set is classed as physicochemical. To be noted: read-out: Therm_solubility. The gist of the method: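 Powder dissolved to saturation in pH 7.4 PBS (100 mM sodium phosphate, 150 mM NaCl), or in PBS with 10% Cdx, and shaken 24 h. After centrifugation, supernatant quantified by HPLC against a per-compound calibration line prepared from the DMSO stock.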

Data set [2] addresses T1, Stromal cell-derived factor 1 (Homo sapiens, UniProt P48061). Put plainly: Binding affinity to Texas Red-labelled CXCL12 (unknown origin) assessed as inhibition of CXCL12-Texas Red binding to EGFP-labeled human CXCR4 expressed in HEK293 cell membranes pre-incubated for 1 hr by FRET-based binding assay. The gist of the method: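 HEK-293 cells stably expressing human EGFP-CXCR4, 10⁶ cells/ml in HEPES buffer pH 7.4 with 0.1% BSA, 21 °C. CXCL12-Texas Red (100 nM) was preincubated 1 h at room temperature with compound or DMSO, then added at t=150 s. FRET read as loss of EGFP emission at 510 nm (excitation 470 nm) up to equilibrium. Ki from dose-response curves.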

Data set [3] deals with Mus musculus. Put plainly: Inhibition of eosinophil infiltration in Balb/c mouse model of 8 day model of allergic eosinophilic airway inflammation at 300 nmol/kg dosed intranasally 2 hrs before ovalbumin challenge by hemocytometry. The data set is classed as functional. To be noted: inhaled or nasal. The gist of the method:
(§1)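 OVA/alum-sensitized Balb/c mice challenged intranasally with OVA on days 5–7. Compounds at 300 nmol/kg in 10% PBS/Cdx given intranasally 2 h before each challenge. BAL 24 h after the last challenge; eosinophils, neutrophils and lymphocytes counted by hemocytometer and differential cytospin; n=6/group.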

Data set [4] deals with Mus musculus. Put plainly: Anti-inflammatory activity in Balb/c mouse model of hypereosinophilia assessed as inhibition of eosinophil infiltration at 350 umol/kg, ip dosed 2 hrs before allergen challenge. The data set is classed as functional. Put shortly:
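Balb/c mice sensitized with OVA/alum i.p. and challenged intranasally with OVA on 3 consecutive days. Compounds given i.p. 2 h before each challenge: neutraligands 350 μmol/kg in PBS/CMC 1%, AMD3100 12.6 μmol/kg, dexamethasone 2.5 μmol/kg. BAL 24 h after the last challenge; absolute eosinophil counts; mean ± SEM, n=6/group.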

Data set [5] has as its target T2, C-C motif chemokine 17 (Homo sapiens) (UniProt Q92583).
T2 sequence (whole entry): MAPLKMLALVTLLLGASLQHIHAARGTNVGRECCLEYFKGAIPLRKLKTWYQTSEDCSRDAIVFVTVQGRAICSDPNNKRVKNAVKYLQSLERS
As to the kind of experiment: Binding affinity to CCL17 (unknown origin) assessed as inhibition of CCL17-induced increase in intracellular calcium level in EGFP-tagged CCR4 expressing HEK cells at 10 uM.

The subject of data set [6] is Mus musculus. As to the kind of experiment: Toxicity in Balb/c mouse model of hypereosinophilia assessed as induction of spleen lesions at 350 umol/kg, ip dosed daily 2 hrs before allergen challenge for […] and measured 24 hrs after last dose by Gomori's trichrome staining based histological analysis. It counts as organism-based. Particulars: in vivo.
Data set [7] concerns Mus musculus. As to the kind of experiment: Toxicity in Balb/c mouse model of hypereosinophilia assessed as reduction in body weight at 350 umol/kg, ip dosed daily 2 hrs before allergen challenge for 3 days and measured 24 hrs after last dose. It counts as organism-based. Also on record: scale not given: the % may be the effect or the level left. Particulars: in vivo. Put shortly:
(§2)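 Same OVA model with i.p. dosing 2 h before each of the three challenges: neutraligands 350 μmol/kg in PBS/CMC 1%, AMD3100 12.6 μmol/kg, dexamethasone 2.5 μmol/kg. Body and spleen weight loss recorded 24 h after three daily administrations; n=6/group.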

The test system of data set [8] is Mus musculus. Put plainly: Toxicity in Balb/c mouse model of hypereosinophilia assessed as reduction in spleen weight at 12.6 umol/kg, ip dosed daily 2 hrs before allergen challenge for 3 days and measured 24 hrs after last dose. It counts as organism-based. To be noted: in vivo. Put shortly:
as §2

Data set [9] deals with Mus musculus. As to the kind of experiment: Inhibition of lymphocytes infiltration in Balb/c mouse model of 8 day model of allergic eosinophilic airway inflammation at 300 nmol/kg dosed intranasally 2 hrs before ovalbumin challenge by hemocytometry. The data set is classed as functional, organism-based. The gist of the method: as §1
Data set [10] can be described thus: Chemical stability in pH 7.4 PBS/Cdx buffer assessed as parent compound remaining at 10 uM incubated for 24 hrs by RP-HPLC method. It counts as physicochemical. Particulars: read-out: Stability. Put shortly:
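Compound diluted from DMSO stock to 10 μM final (1% DMSO) in PBS pH 7.4, or in PBS with 10% w/w (2-hydroxypropyl)-β-cyclodextrin. Sampled at t0, 2, 4, 6 and 24 h and injected directly onto RP-HPLC. Percent remaining relative to t0 from peak area.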

The nature of data set [11]: Kinetic solubility in pH 7.4 HEPES-BSA buffer at 5 uM incubated for 24 hrs at 20 degC by HPLC method. The data set is classed as physicochemical. Particulars: read-out: Kinetic_solubility. Put shortly:
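Compound added from 10 mM DMSO stock to 5 μM in pH 7.4 HEPES-BSA buffer (1 g/L BSA), shaken 24 h at 20 °C. After centrifugation, supernatant concentration measured by HPLC against 5 and 10 μM standards.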

The subject of data set [12] is Mus musculus. Put plainly: Toxicity in Balb/c mouse model of hypereosinophilia assessed as reduction in spleen weight at 350 umol/kg, ip dosed daily 2 hrs before allergen challenge for 3 days and measured 24 hrs after last dose. To be noted: in vivo. Also on record: scale not given: the % may be the effect or the level left. It counts as organism-based. Put shortly: as §2

The test system of data set [13] is Mus musculus. As to the kind of experiment: Anti-asthma activity in Balb/c mouse model of mouse model of hypereosinophilia assessed as inhibition of eosinophil recruitment at 1400 umol/kg, po dosed intranasally 2 hrs before ovalbumin challenge by hemocytometry. The data set is classed as functional. Particulars: in the assay text read “po dosed” for “po dosed intranasally”. The gist of the method: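 OVA-sensitized 9-week-old male Balb/c mice (50 μg OVA on 2 mg alum i.p., days 0–2; intranasal OVA 10 μg, days 5–7). Compound at 1400 μmol/kg in PBS/MC 0.5%/Tween 80 0.05% given by gavage 2 h before each challenge. BAL 24 h after the last challenge; eosinophils counted by hemocytometer and Diff-Quick cytospin (≥400 cells); n=6/group.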

For data set [14], the system named is Mus musculus. As to the kind of experiment: Toxicity in Balb/c mouse model of hypereosinophilia assessed as induction of liver lesions at 350 umol/kg, ip dosed daily 2 hrs before allergen challenge for […] and measured 24 hrs after last dose by Gomori's trichrome staining based histological analysis. It counts as organism-based. To be noted: in vivo.
For data set [15], the target named is T1, Stromal cell-derived factor 1. Put plainly: Binding affinity to CXCL12 (unknown origin) assessed as inhibition of CXCL12 -induced increase in intracellular calcium level in EGFP-tagged CXCR4 expressing HEK cells at 10 uM. It counts as cell-based. Put shortly: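 TRIC-r calcium assay, neutraligand protocol. Compound at 10 μM (DMSO control) tested against calcium responses triggered by 5 nM of each chemokine on its receptor line: CXCL12 on EGFP-CXCR4⁺ HEK, CCL17 or CCL22 on EGFP-CCR4⁺ HEK, CCL5 on EGFP-CCR5⁺ HEK, CCL2 on EGFP-CCR2⁺ HEK. Mean ± SD, n=3.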

The subject of data set [16] is Mus musculus. As to the kind of experiment: Toxicity in Balb/c mouse model of hypereosinophilia assessed as toxic signs at 350 umol/kg, ip dosed daily 2 hrs before allergen challenge for 10 days and measured 24 hrs after last dose. To be noted: in vivo. It counts as organism-based. Put shortly: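 Mice given 10 daily administrations at 350 μmol/kg. Monitored for weight loss and for signs of toxicity, including prostration and bristly hair.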

For data set [17], the system named is Mus musculus. As to the kind of experiment: Toxicity in Balb/c mouse model of hypereosinophilia assessed as induction of kidney lesions at 350 umol/kg, ip dosed daily 2 hrs before allergen challenge for […] and measured 24 hrs after last dose by Gomori's trichrome staining based histological analysis. Particulars: in vivo. It counts as organism-based.

≈ marks a conversion by molar mass, not a printed value. Calls of active or inactive are those of the source. The calls are words filed in the database; no cut-off is given here. A value given as a limit tells only on which side of the number the result lay.

T1 sequence (P48061 whole entry): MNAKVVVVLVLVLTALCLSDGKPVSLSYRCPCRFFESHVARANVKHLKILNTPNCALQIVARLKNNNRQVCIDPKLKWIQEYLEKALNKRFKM

Regarding `COc1cc(-c2cc(-c3ccc(Cl)cc3)nc(=O)[nH]2)ccc1O`, the solubility thermodynamic at 24 h in data set [1] was 36.4 µM (≈ 12 µg/mL). Further, the inhibition constant Ki in data set [2] amounted to 267 nM. Also, the inhibition in vivo at 0.3 µmol/kg in data set [3] came to 48%. Moreover, in data set [4], the inhibition in vivo at 350 µmol/kg stood at 55%. Also, the inhibition entry in data set [5] and in data set [9] was “inactive” each time. For the same molecule, the Activity result in data set [6] is recorded as “Non-Toxic”; in data set [7], 0%; in data set [8] it was “Non-Toxic”; in data set [12], 0%; in data set [14], “Non-Toxic”; in [16] it was “Non-Toxic”. The Activity entry in data set [17] is “Non-Toxic”. In addition, the remaining at 24 h, 10 µM in [10] worked out at 100%. Further, the solubility kinetic at 24 h, 5 µM in data set [11] is greater than 5 µM. The inhibition in vivo at 1400 µmol/kg in data set [13] was determined as 62%. Besides, in data set [15], the inhibition result is “Active”.

For the origin of these results see ChEMBL document CHEMBL4145692, “Discovery of a Locally and Orally Active CXCL12 Neutraligand (LIT-927) with Anti-inflammatory Effect in a Murine Model of Allergic Airway Hypereosinophilia” (J Med Chem, 2018).
